According to ChEMBL document CHEMBL4825680, “Structure-based discovery of potent and selective small-molecule inhibitors targeting signal transducer and activator of transcription 3 (STAT3)” (Eur J Med Chem, 2021):
Active and inactive are the calls of the source. The rule behind the calls is not given here.

Legend:
MDA-MB-231 [1] = experiment: Antiproliferative activity against human MDA-MB-231 cells; format: functional, cell-based
[2] = molecular target: T1, Signal transducer and activator of transcription 3 (Homo sapiens, UniProt P40763); experiment: Inhibition of STAT3 phosphorylation at Tyr705 residue in human MDA231-LM2-4175 cells after 3 hrs by Western blotting analysis; format: cell-based; conditions: dose 0.3-3 µM
T1 sequence (P40763 whole entry): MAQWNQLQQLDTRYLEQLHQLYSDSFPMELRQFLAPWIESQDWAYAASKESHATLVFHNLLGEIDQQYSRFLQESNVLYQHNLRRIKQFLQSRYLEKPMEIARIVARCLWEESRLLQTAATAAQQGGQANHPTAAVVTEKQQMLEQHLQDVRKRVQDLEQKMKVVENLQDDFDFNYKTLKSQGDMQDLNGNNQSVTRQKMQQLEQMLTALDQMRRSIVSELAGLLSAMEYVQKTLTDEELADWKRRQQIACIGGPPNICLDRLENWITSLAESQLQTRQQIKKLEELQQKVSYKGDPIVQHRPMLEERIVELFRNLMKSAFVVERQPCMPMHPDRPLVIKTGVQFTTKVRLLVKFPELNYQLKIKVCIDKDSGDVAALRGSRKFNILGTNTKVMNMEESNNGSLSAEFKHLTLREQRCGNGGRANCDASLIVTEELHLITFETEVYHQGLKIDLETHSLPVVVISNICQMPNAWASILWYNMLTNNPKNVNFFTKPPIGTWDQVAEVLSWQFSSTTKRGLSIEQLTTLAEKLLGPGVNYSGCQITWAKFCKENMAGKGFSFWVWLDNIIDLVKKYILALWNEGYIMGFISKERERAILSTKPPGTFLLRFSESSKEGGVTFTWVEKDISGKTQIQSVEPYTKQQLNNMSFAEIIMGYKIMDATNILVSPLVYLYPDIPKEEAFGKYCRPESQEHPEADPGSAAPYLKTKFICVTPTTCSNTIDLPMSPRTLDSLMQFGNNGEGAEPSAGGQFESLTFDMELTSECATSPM

MDA-MB-231 [3] = experiment: Effect on total STAT3 level in human MDA-MB-231 cells at 0.3 to 3 uM measured after 3 hrs by Western blot analysis; format: functional, cell-based; conditions: dose 0.3-3 µM
Method in brief: (§1)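 Breast cancer cells were treated with vehicle (0.1% DMSO) or compound, then lysed in RIPA with PMSF and phosphatase inhibitors. 20–50 μg protein was run on 8 or 12% SDS-PAGE, blotted to PVDF, blocked in 5% BSA, probed with primary antibodies overnight at 4 °C, then HRP secondaries, with ECL detection.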

MDA-MB-468 = experiment: Effect on total STAT3 level in human MDA-MB-468 cells at 0.3 to 3 uM measured after 3 hrs by Western blot analysis; format: functional, cell-based; conditions: dose 0.3-3 µM; method in brief: as §1
[4] = molecular target: T1, Signal transducer and activator of transcription 3; experiment: Inhibition of STAT3 in human MDA-MB-468 cells assessed as downregulation of Bcl-xL expression at 0.3 to 3 uM after 24 hrs by western blot analysis; format: cell-based; conditions: dose 0.3-3 µM
Method in brief: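 TNBC cells given vehicle (0.1% DMSO) or graded compound levels for 24 h, lysed in RIPA with PMSF and phosphatase inhibitors. BCA-quantified lysate (20–50 µg) run on SDS-PAGE, transferred to PVDF, blocked in 5% BSA. Probed overnight at 4 °C for Bcl-xL, Mcl-1 and c-Myc, with β-actin. HRP secondary, ECL detection. Three independent experiments.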

[5] = Antiproliferative activity against human MDA231-LM2-4175 cells assessed as reduction in cell viability after 72 hrs by CCK8 assay; format: functional, cell-based; conditions: MDA231-LM2-4175, 72 h
Method in brief: (§2)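 Cells seeded at 1000–8000 per well were grown overnight, then exposed to 0.1–100 μM compound or 0.1% DMSO vehicle for 72 h. CCK-8 was added for 0.5–4 h at 37 °C and absorbance read at 480 nm. Viability = (OD compound − blank)/(OD vehicle − blank) × 100, with medium as blank. IC50 fitted from three independent experiments.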

H9c2 = experiment: Antiproliferative activity against rat H9C2 cells assessed as reduction in cell viability after 72 hrs by CCK8 assay; format: cell-based; conditions: H9c2, 72 h; method in brief: as §2
MDA-MB-231 [6] = experiment: Induction of apoptosis in human MDA-MB-231 cells assessed as viable cells at 1 uM after 48 hrs by Annexin-V-FITC/propidium iodide staining based flow cytometric analysis (reference value: 93.4%); format: functional; conditions: read-out: Activity
[7] = Induction of apoptosis in human MDA231-LM2-4175 cells assessed as early apoptotic cells at 3 uM after 48 hrs by Annexin-V-FITC/propidium iodide staining based flow cytometric analysis (reference value: 2.49%); format: functional
MDA-MB-231 [8] = experiment: Inhibition of cell migration in human MDA-MB-231 cells incubated for 12 to 96 hrs by wound healing assay; format: functional, cell-based; conditions: dose 0.3-3 µM, time 12-96 hrs
Method in brief: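 Cells grown to 100% confluence, then scratched with a pipette tip. Treated with 0–3 μM until vehicle-treated cells had migrated into the scratch. Images taken by microscope after about 12–96 h. Triplicate experiments.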

[9] = Half life in Sprague-Dawley rat at 10 mg/kg, po measured up to 24 hrs by LC-MS/MS analysis; format: ADME, organism-based; conditions: in vivo
Method in brief: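 Male SD rats given a single oral dose of 10 mg/kg in DMSO/0.5% HPMC (5/95, v/v). Blood was drawn at 0.25, 0.5, 1, 2, 4, 8 and 24 h, and plasma was analysed by LC-MS/MS on a BEH phenyl column with a formic acid water/acetonitrile mobile phase.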

[10] = Toxicity in mouse xenografted with human MDA-MB-231-4175 cells assessed as morphological change in heart at 5 to 15 mg/kg, […] once daily for 20 days by HE staining based assay; format: organism-based; conditions: in vivo, iv, 480 h, dose 5-15 mg/kg, time 20 day
Method in brief: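 Female NOD-SCID mice aged 4–5 weeks, given 2×10^6–3×10^6 MDA-MB-231-4175 cells subcutaneously in the flank. At about 100 mm³ tumour volume, randomised n=6/group: vehicle (PBS with 15% Cremophor EL), 5 or 15 mg/kg intraperitoneally daily. Killed at day 20; heart, liver, spleen, lung and kidney collected for morphological examination.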

With `O=C(Cc1c(-c2ccccc2)nc2ccccn12)Nc1ccc2c(c1)S(=O)(=O)C=C2` the IC50 (MDA-MB-231 [1]) was 1.2 µM, the inhibition [2] was “Dose-Dependent Effect” and the Activity (MDA-MB-231 [3]) was “inactive”. The Activity (MDA-MB-468) was “inactive”, the inhibition [4] was “Active” and the IC50 [5] was 2.5 µM. For the same molecule, the IC50 (H9c2) was 6.79 µM, the viability at 1 µM (MDA-MB-231 [6]) was 83.5% and the Activity [7] was 9.5%. For the same molecule, the inhibition (MDA-MB-231 [8]) was “Dose-Dependent Effect”, the half-life [9] was 1.46 h and the Activity [10] was “Non-Toxic”.
